Reference: ChEMBL document CHEMBL3120115, “Synthesis and biological evaluation of 2-oxonicotinonitriles and 2-oxonicotinonitrile based nucleoside analogues” (Eur J Med Chem, 2014)

How the values were obtained:
[1] = Selectivity index, ratio of CC50 for cytotoxicity to EC50 for Influenza A virus H5N1; assay type: toxicity; conditions: read-out: Ratio CC50/EC50
Procedure, shortened: (§1)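 CC50 is the concentration at which 50% of cells die, and EC50 is the concentration inhibiting 50% of viral infection. SI is calculated as the CC50/EC50 ratio.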

[2] = Selectivity index, ratio of CC50 for cytotoxicity to EC50 for Influenza A virus H3N2; assay type: toxicity; conditions: read-out: Ratio CC50/EC50; procedure, shortened: as §1
[3] = Selectivity index, ratio of CC50 for cytotoxicity to EC50 for Influenza B virus; assay type: toxicity; conditions: read-out: Ratio CC50/EC50; procedure, shortened: as §1
[4] = Selectivity index, ratio of CC50 for cytotoxicity to EC50 for HSV2; assay type: toxicity; conditions: read-out: Ratio CC50/EC50; procedure, shortened: as §1
[5] = Selectivity index, ratio of CC50 for cytotoxicity to EC50 for HSV1; assay type: toxicity; conditions: read-out: Ratio CC50/EC50; procedure, shortened: as §1
Influenza A virus [6] = experiment: Antiviral activity against Influenza A virus H5N1 by cytopathy assay; assay type: functional, organism-based
Influenza B virus = experiment: Antiviral activity against Influenza B virus by cytopathy assay; assay type: functional, organism-based
Influenza A virus [7] = experiment: Antiviral activity against Influenza A virus H3N2 by cytopathy assay; assay type: functional, organism-based
West Nile virus = experiment: Antiviral activity against West Nile virus by visual/neutral red test; assay type: functional, organism-based
SARS-CoV = experiment: Antiviral activity against SARS coronavirus by visual/neutral red test; assay type: functional, organism-based; conditions: Severe acute respiratory syndrome-related coronavirus
Human alphaherpesvirus 1 = experiment: Antiviral activity against HSV1 assessed as inhibition of viral infection; assay type: functional, organism-based
Human alphaherpesvirus 2 = experiment: Antiviral activity against HSV2 assessed as inhibition of viral infection; assay type: functional, organism-based
Hepatitis C virus = experiment: Antiviral activity against Hepatitis C virus assessed as inhibition of viral infection by RNA replicon assay; assay type: functional, organism-based, Hepacivirus hominis
Hepatitis B virus = experiment: Antiviral activity against Hepatitis B virus assessed as inhibition of viral infection by DNA virion assay; assay type: functional, organism-based
Aspergillus viridinutans = experiment: Antimicrobial activity against Aspergillus viridinutans at 250 ug/disc after 5 to 7 days by well diffusion method; assay type: functional; conditions: read-out: DIZ
Procedure, shortened: (§2)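 Well diffusion assay. Bacteria were grown on nutrient agar and fungi on Czapek's-Dox agar; spores were inoculated into sterilized medium, dispersed and poured into plates. Compounds were dissolved in DMF at 250 mg/mL and loaded into 1 cm wells. Plates stood 24 h refrigerated for diffusion, then were incubated at 35 °C for 48 h (bacteria) or 28 °C for 5-7 days (fungi). Inhibition zone diameter was read in mm. DMF-only wells served as negative control.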

Aspergillus niger = experiment: Antimicrobial activity against Aspergillus niger at 250 ug/disc after 5 to 7 days by well diffusion method; assay type: functional; conditions: read-out: DIZ; procedure, shortened: as §2
Escherichia coli = experiment: Antimicrobial activity against Escherichia coli at 250 ug/disc after 48 hrs by well diffusion method; assay type: functional; conditions: read-out: DIZ; procedure, shortened: as §2
Bacillus subtilis = experiment: Antimicrobial activity against Bacillus subtilis at 250 ug/disc after 48 hrs by well diffusion method; assay type: functional; conditions: read-out: DIZ; procedure, shortened: as §2
[8] = Selectivity index, ratio of CC50 for cytotoxicity to EC50 for Influenza A virus H1N1; assay type: toxicity; conditions: read-out: Ratio CC50/EC50; procedure, shortened: as §1
Influenza A virus [9] = experiment: Antiviral activity against Influenza A virus H1N1 by cytopathy assay; assay type: functional, organism-based
[10] = Selectivity index, ratio of CC50 for cytotoxicity to EC50 for SARS coronavirus; assay type: toxicity; conditions: read-out: Ratio CC50/EC50; procedure, shortened: as §1

## CC(C)c1ccc(-c2cc(-c3cccs3)[nH]c(=O)c2C#N)cc1
[1]
  selectivity ratio: > 3.1
[2]
  selectivity ratio: > 4.5
[3]
  selectivity ratio: > 2.2
[4]
  selectivity ratio: 1
[5]
  selectivity ratio: 1
Influenza A virus [6]
  EC50: 32 µM
Influenza B virus
  EC50: 46 µM
Influenza A virus [7]
  EC50: 22 µM
West Nile virus
  EC50: > 2.2 µM
SARS-CoV
  EC50: > 26 µM
Human alphaherpesvirus 1
  EC50: > 300 µM
Human alphaherpesvirus 2
  EC50: > 300 µM
Hepatitis C virus
  EC50: > 100 µM
Hepatitis B virus
  EC50: > 100 µM

## N#Cc1c(-c2ccc(Cl)cc2)cc(-c2ccccn2)nc1OCCCCO
Aspergillus viridinutans
  zone of inhibition at 250 µg/disc: 5 mm
Aspergillus niger
  zone of inhibition at 250 µg/disc: 7 mm
Escherichia coli
  zone of inhibition at 250 µg/disc: 0 mm
Bacillus subtilis
  zone of inhibition at 250 µg/disc: 2 mm

## CN(C)C=O [DIMETHYLFORMAMIDE]
Aspergillus viridinutans
  zone of inhibition at 250 µg/disc: 0 mm
Aspergillus niger
  zone of inhibition at 250 µg/disc: 0 mm
Escherichia coli
  zone of inhibition at 250 µg/disc: 0 mm
Bacillus subtilis
  zone of inhibition at 250 µg/disc: 0 mm

## CC(C)c1ccc(-c2cc(-c3cccs3)n([C@@H]3O[C@H](CO)[C@H](O)[C@H](O)[C@H]3O)c(=O)c2C#N)cc1
Aspergillus viridinutans
  zone of inhibition at 250 µg/disc: 6 mm
Escherichia coli
  zone of inhibition at 250 µg/disc: 5 mm
Bacillus subtilis
  zone of inhibition at 250 µg/disc: 3 mm

## N#Cc1c(-c2cccs2)cc(-c2cccs2)n([C@@H]2O[C@H](CO)[C@H](O)[C@H](O)[C@H]2O)c1=O
Aspergillus viridinutans
  zone of inhibition at 250 µg/disc: 8 mm
Escherichia coli
  zone of inhibition at 250 µg/disc: 0 mm
Bacillus subtilis
  zone of inhibition at 250 µg/disc: 4 mm

## CC(=O)OCCCCOc1nc(-c2ccccn2)cc(-c2ccc(Cl)cc2)c1C#N
Aspergillus viridinutans
  zone of inhibition at 250 µg/disc: 7 mm
Aspergillus niger
  zone of inhibition at 250 µg/disc: 9 mm
Escherichia coli
  zone of inhibition at 250 µg/disc: 0 mm
Bacillus subtilis
  zone of inhibition at 250 µg/disc: 3 mm

## CC(=O)OC[C@H]1O[C@@H](n2c(-c3cccs3)cc(-c3ccc(C(C)C)cc3)c(C#N)c2=O)[C@H](OC(C)=O)[C@@H](OC(C)=O)[C@@H]1OC(C)=O
[1]
  selectivity ratio: 1
[2]
  selectivity ratio: > 3
[3]
  selectivity ratio: > 2.2
[4]
  selectivity ratio: > 4.9
[5]
  selectivity ratio: > 4.4
Influenza A virus [6]
  EC50: 32 µM
Influenza B virus
  EC50: 40 µM
Influenza A virus [7]
  EC50: 33 µM
West Nile virus
  EC50: > 4.7 µM
SARS-CoV
  EC50: > 100 µM
Human alphaherpesvirus 1
  EC50: 67.2 µM
Human alphaherpesvirus 2
  EC50: 60.3 µM
Hepatitis C virus
  EC50: > 100 µM
Hepatitis B virus
  EC50: > 100 µM
Aspergillus viridinutans
  zone of inhibition at 250 µg/disc: 7 mm
Escherichia coli
  zone of inhibition at 250 µg/disc: 0 mm
Bacillus subtilis
  zone of inhibition at 250 µg/disc: 1 mm

## N#Cc1c(-c2cccs2)cc(-c2cccs2)nc1O
[8]
  selectivity ratio: > 3.1
[2]
  selectivity ratio: > 4.2
[4]
  selectivity ratio: < 4.8
[5]
  selectivity ratio: < 4.7
Influenza A virus [6]
  EC50: > 100 µM
Influenza A virus [9]
  EC50: 32 µM
Influenza B virus
  EC50: > 100 µM
Influenza A virus [7]
  EC50: 16 µM
West Nile virus
  EC50: > 4.6 µM
SARS-CoV
  EC50: > 100 µM
Human alphaherpesvirus 1
  EC50: > 12 µM
Human alphaherpesvirus 2
  EC50: > 12 µM
Hepatitis C virus
  EC50: > 100 µM
Hepatitis B virus
  EC50: > 100 µM

## C[C@@]1(O)[C@H](O)[C@@H](CO)O[C@H]1n1ccc(N)nc1=O
Hepatitis C virus
  EC50: 1.6 µM

## CC(=O)OC[C@H]1O[C@@H](n2c(-c3cccs3)cc(-c3cccs3)c(C#N)c2=O)[C@H](OC(C)=O)[C@@H](OC(C)=O)[C@H]1OC(C)=O
[4]
  selectivity ratio: < 2.4
[10]
  selectivity ratio: 1.9
[5]
  selectivity ratio: < 2.4
Influenza A virus [6]
  EC50: > 19 µM
Influenza A virus [9]
  EC50: > 28 µM
Influenza B virus
  EC50: > 12 µM
Influenza A virus [7]
  EC50: > 32 µM
West Nile virus
  EC50: > 3.6 µM
SARS-CoV
  EC50: 10 µM
Human alphaherpesvirus 1
  EC50: > 60 µM
Human alphaherpesvirus 2
  EC50: > 60 µM
Hepatitis C virus
  EC50: > 100 µM
Hepatitis B virus
  EC50: > 100 µM

## N#Cc1c(-c2ccc(Cl)cc2)cc(-c2ccccn2)n([C@@H]2O[C@H](CO)[C@H](O)[C@H](O)[C@H]2O)c1=O
Aspergillus viridinutans
  zone of inhibition at 250 µg/disc: 7 mm
Escherichia coli
  zone of inhibition at 250 µg/disc: 0 mm
Bacillus subtilis
  zone of inhibition at 250 µg/disc: 2 mm

## NC(=O)c1ncn([C@@H]2O[C@H](CO)[C@@H](O)[C@H]2O)n1 [RIBAVIRIN]
[1]
  selectivity ratio: > 76
[8]
  selectivity ratio: > 32
[2]
  selectivity ratio: > 160
[3]
  selectivity ratio: > 130
Influenza A virus [6]
  EC50: 4.2 µM
Influenza A virus [9]
  EC50: 10 µM
Influenza B virus
  EC50: 2.4 µM
Influenza A virus [7]
  EC50: 2 µM

## CC1(C)S[C@@H]2[C@H](NC(=O)[C@H](N)c3ccccc3)C(=O)N2[C@H]1C(=O)O [AMPICILLIN]
Escherichia coli
  zone of inhibition at 250 µg/disc: 18 mm
Bacillus subtilis
  zone of inhibition at 250 µg/disc: 20 mm

## N#Cc1c(-c2ccc(Cl)cc2)cc(-c2ccccn2)[nH]c1=O
[8]
  selectivity ratio: > 3.8
[4]
  selectivity ratio: 1
[5]
  selectivity ratio: 1
Influenza A virus [6]
  EC50: > 100 µM
Influenza A virus [9]
  EC50: 26 µM
Influenza B virus
  EC50: > 36 µM
Influenza A virus [7]
  EC50: > 2.6 µM
West Nile virus
  EC50: > 2.2 µM
SARS-CoV
  EC50: > 0.32 µM
Human alphaherpesvirus 1
  EC50: > 300 µM
Human alphaherpesvirus 2
  EC50: > 300 µM
Hepatitis C virus
  EC50: > 100 µM
Hepatitis B virus
  EC50: > 100 µM
